Active and inactive are the calls of the source. The rule behind the calls is not given here.

Data set [1] concerns Cytomegalovirus. In words: Antiviral activity against Cytomegalovirus AD 169 infected in human WI-38 cells assessed as inhibition of virus-induced cytopathogenicity measured at 7 days post-virus infection by […] microscopic analysis. The format is functional, organism-based. The essentials: (§1)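 Diploid human embryonic lung fibroblasts, 7-day-old monolayers in tubes, MEM plus 2% fetal bovine serum. Compound added in fresh medium (triplicate), then ~32 CCID50 virus per culture. Incubated 37 °C; medium replaced with fresh drug-containing medium at 48 h and again 48 h later. Cytotoxicity, virus and cell controls included. Cpe scored microscopically at day 7; virus rating (VR) calculated from cpe inhibition and drug cytotoxicity.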
A general note: Cytopathic effects are the visible damage that an infection or toxin causes in cultured cells.

In data set [2] the test system is Human rhinovirus 1A. The data set is described as follows: Antiviral activity against Human rhinovirus 1A 2060 infected in human KB cells assessed as inhibition of virus-induced cytopathogenicity measured at 4 days post-virus infection by Microtest 2 plate based microscopic analysis. The format is functional, organism-based. The essentials:
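Rhinovirus in KB cells under BME with 5% fetal bovine serum, challenged at 32 CCID50 per well alongside compound. Seven half-log concentrations spanning cytotoxic to noncytotoxic, triplicate. Cell, virus and drug-cytotoxicity controls included. Plates sealed, held at 33 °C. Cpe reduction examined microscopically after 4 days; virus rating (VR) computed from cpe inhibition and cytotoxicity.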

For data set [3], the system named is Human alphaherpesvirus 3. The data set is described as follows: Antiviral activity against Varicella zoster virus Ellen infected in human WI-38 cells assessed as inhibition of virus-induced cytopathogenicity measured at 7 days post-virus infection by […] microscopic analysis. In kind it is functional, organism-based. The essentials: as §1
Data set [4] concerns Human adenovirus 2. In words: Antiviral activity against Human adenovirus 2 Adenoid-6 infected in human KB cells assessed as inhibition of virus-induced cytopathogenicity measured at 4 days post-virus infection by Microtest 2 plate based microscopic analysis. The format is functional, organism-based. The essentials:
(§2)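 Cells pregrown in microplates in BME (double vitamins/amino acids, 5% FBS). Medium replaced with compound-containing medium plus virus giving 32 CCID50 per well. Seven concentrations, half-log steps from cytotoxic to noncytotoxic, in triplicate. Cell, virus and cytotoxicity controls run alongside. Incubated 37 °C; cpe reduction judged microscopically at 4 days. Virus rating (VR) derived from cpe inhibition and cytotoxicity.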

For data set [5], the system named is Human alphaherpesvirus 1. In words: Antiviral activity against Herpes simplex virus 1 HF infected in human Hep2 cells assessed as inhibition of virus-induced cytopathogenicity measured at 4 days post-virus infection by Microtest 2 plate based microscopic analysis. The format is functional, organism-based. Conditions: HEp-2. The essentials:
as §2

The test system of data set [6] is Respiratory syncytial virus. In words: Antiviral activity against Respiratory syncytial virus Long infected in human Hep2 cells assessed as inhibition of virus-induced cytopathogenicity measured at 4 days post-virus infection by Microtest 2 plate based microscopic analysis. In kind it is functional, organism-based. Conditions: HEp-2. The essentials:
as §2

A short description of data set [7]: Virus rating for antiviral activity against Herpes simplex virus 1 HF infected in human Hep2 cells assessed as inhibition of virus-induced cytopathic effect taking into account cytotoxicity against human Hep2 cells.

On to `[N-]=[N+]=Nc1nc(N)c2nnn([C@H]3O[C@H](CO)[C@@H](O)[C@@H]3O)c2n1`, for which the inhibition result in data set [1], in data set [2], in data set [3], in data set [4], in data set [5] and in data set [6] was “inactive” throughout.

Take `Nc1ncnc2c1ncn2[C@H]1O[C@H](CO)[C@@H](O)[C@@H]1O`: the virus rating in data set [7] turned out to be 0.6.

Regarding `Nc1ncnc2c1nnn2[C@H]1O[C@H](CO)[C@@H](O)[C@@H]1O`, the virus rating in data set [7] stood at 1.

As to `COc1nc(N)c2ncn([C@H]3O[C@H](CO)[C@@H](O)[C@@H]3O)c2n1`, the inhibition result in data set [1], in data set [2], in data set [3], in data set [4], in data set [5] and in data set [6] was “inactive” in each case.

Turning to `COc1nc(N)c2nnn([C@H]3O[C@H](CO)[C@@H](O)[C@@H]3O)c2n1`, the inhibition entry in data set [1], in data set [2], in data set [3], in data set [4], in data set [5] and in data set [6] was “inactive” throughout.

In the case of `CSc1nc(N)c2nnn([C@H]3O[C@H](CO)[C@@H](O)[C@@H]3O)c2n1`, the inhibition result in data set [1], in data set [2], in data set [3], in data set [4], in data set [5] and in data set [6] was “inactive” throughout.

In the case of `CSc1nc(N)c2ncn([C@H]3O[C@H](CO)[C@@H](O)[C@@H]3O)c2n1`, the inhibition entry in data set [1], in data set [2], in data set [3], in data set [4], in data set [5] and in data set [6] was “inactive” each time.

For `CS(=O)(=O)c1nc(N)c2nnn([C@H]3O[C@H](CO)[C@@H](O)[C@@H]3O)c2n1`, the inhibition entry in data set [1], in data set [2], in data set [3], in data set [4], in data set [5] and in data set [6] was “inactive” throughout.

In the case of `NNc1nc(N)c2ncn([C@H]3O[C@H](CO)[C@@H](O)[C@@H]3O)c2n1`, the inhibition result in data set [1], in data set [2], in data set [3], in data set [4], in data set [5] and in data set [6] was “inactive” each time.

`NNc1nc(N)c2nnn([C@H]3O[C@H](CO)[C@@H](O)[C@@H]3O)c2n1`: the inhibition entry in data set [1], in data set [2], in data set [3], in data set [4], in data set [5] and in data set [6] was “inactive” each time.

The values above are taken from ChEMBL document CHEMBL3244246, “2-Substituted derivatives of 9-alpha-D-arabinofuranosyladenine and 9-alpha-D-arabinofuranosyl-8-azaadenine” (J Med Chem, 1977).
